In ChEMBL document CHEMBL5150073, “Photocaged DNA-Binding Photosensitizer Enables Photocontrol of Nuclear Entry for Dual-Targeted Photodynamic Therapy” (J Med Chem, 2022):
The source made the active and inactive calls. No cut-off for these calls is given here.

Tests used:
Calf thymus DNA [1] = experiment: Binding affinity to calf thymus DNA assessed as dissociation constant by fluorescence based analysis; format: nucleic-acid assay, Bos taurus
Summary of the method: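 Fluorescence titration: compound at 20 μM in PBS pH 7.4, calf thymus DNA added in 10 μM steps until emission plateaued (~60 μM). Excitation 345 nm, emission 350–650 nm. KD obtained by fitting a one-site total saturation binding model (nonspecific binding proportional to ligand). Triplicate independent samples.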

Calf thymus DNA [2] = experiment: Binding affinity to calf thymus DNA assessed as reduction in absorbance spectra at 20 uM by fluorescence based analysis; format: nucleic-acid assay; settings: Bos taurus
[3] = Drug localization in cytosol of human MCF7 cells assessed as increase in bright green fluorescence of wintergreen excitation at 2 uM incubated for 1 hr in dark by EGFP filter based analysis; format: ADME, subcellular
[4] = Drug localization in mitochondria of human MCF7 cells assessed as increase in bright green fluorescence of wintergreen excitation at 2 uM incubated for 1 hr in dark by Mitotracker green dye based analysis; format: ADME; settings: mcf7, 1 h
MCF7 [5] = experiment: Photorelease activity in human MCF7 cells assessed as wintergreen release by measuring bright green fluorescence in nucleus at 3 uM incubated for 1 hr followed by illumination with 1.6 J/cm^2 for 10 mins by EGFP filter based analysis; format: ADME, cell-based; settings: mcf7, 1.167 h, time 70 min
Summary of the method: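 MCF7 cells given compound (3 μM) for 1 h, washed once with PBS, imaged. DAPI filter set (ex 350–405, em 415–470 nm) used for Br-DAPI cyan signal; EGFP filter set (ex 450–495, em 500–550 nm) used for WinterGreen green signal. Cells imaged dark, then after 480 nm illumination (10 min, 1.6 J cm⁻²).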

[6] = Stability of compound in human A549 cells assessed as esterase-mediated 3-bromo-2-(4-carbamimidoylphenyl)-1H-indole-6-carboxamidine release by measuring cyan fluorescence at 2 uM incubated for 1 hr followed by compound washout and further incubated for 1 hr on heated microscopic stage by DAPI filter based fluorescence analysis; format: ADME, cell-based; settings: a549, 1 h
Summary of the method: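 Cells incubated with compound (2 μM) for 1 h, washed once with PBS, then kept a further 1 h in the dark on a heated microscope stage. Nuclear cyan fluorescence imaged with the DAPI filter set at 0 h and 2 h time points.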

[7] = Induction of ROS production in PBS at pH 7.4 at 1 uM irradiated with 480 nm 2.3 J/cm^2 light for 15 mins with 8 J/cm^2 UV irradiation for 5 mins by DCFH2-DA probe based analysis; format: functional; settings: time 20.0 min
MCF7 [8] = experiment: Induction of DNA damage in human MCF7 cells assessed as double strand breaks by measuring pink foci formation in nucleus at 3 uM incubated for 2 hrs followed by irradiation with 480 nm 2.3 J/cm^2 light for 15 mins with 8 J/cm^2 UV irradiation for 5 mins by gammaH2A.X antibody/Alexa 488/DAPI staining based fluorescence analysis; format: functional, cell-based
Summary of the method: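 MCF7 cells treated with compound at 3 μM, then illuminated with 480 nm (15 min, 2.3 J cm⁻²) plus UV (5 min, 8.0 J cm⁻²), or with UV alone. Left 2 h, fixed, stained with Alexa 488-tagged γH2AX antibody and DAPI counterstain. Nuclear foci imaged.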

MCF7 [9] = experiment: Photocytotoxicity against human MCF7 cells assessed as reduction in cell viability incubated for 1 hr under dark condition followed by washout and measured after 24 hrs by MTT assay; format: functional
Summary of the method: (§1)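 Cells (MCF7, A549, HeLa) incubated 1 h with compound (BB probes 0–32 μM, Br-DAPI 0–64 μM) and washed once. Light arms: 480 nm (15 min, 2.3 J cm⁻²) with or without UV (5 min, 8.0 J cm⁻²), or UV only; dark controls unilluminated. Cells kept overnight in growth medium, then MTT read 24 h post-treatment. CC50 taken relative to untreated cells. n = 3.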

MCF7 [10] = experiment: Photocytotoxicity against human MCF7 cells assessed as reduction in cell viability incubated for 1 hr followed by washout and irradiation with 480 nm 2.3 J/cm^2 light for 15 mins with 8 J/cm^2 UV irradiation for 5 mins and measured after 24 hrs by MTT assay; format: functional; settings: MCF7, light or radiation study; summary of the method: as §1
[11] = Selectivity index, ratio of CC50 for photocytotoxicity against human MCF7 cells irradiated with 480 nm 2.3 J/cm^2 light to CC50 for photocytotoxicity against human MCF7 cells irradiated with 480 nm 2.3 J/cm^2 light and 8 J/cm^2 UV irradiation; format: functional; summary of the method: as §1
A549 = experiment: Selectivity index, ratio of CC50 for photocytotoxicity against human […] cells irradiated with 480 nm 2.3 J/cm^2 light to CC50 for photocytotoxicity against human A549 cells irradiated with 480 nm 2.3 J/cm^2 light and 8 J/cm^2 UV irradiation; format: functional; summary of the method: as §1
[12] = Selectivity index, ratio of CC50 for photocytotoxicity against human HeLa cells irradiated with 480 nm 2.3 J/cm^2 light to CC50 for photocytotoxicity against human HeLa cells irradiated with 480 nm 2.3 J/cm^2 light and 8 J/cm^2 UV irradiation; format: functional; summary of the method: as §1
MCF7 [13] = experiment: Photocytotoxicity against human MCF7 cells assessed as cell death by measuring increase in green fluorescence incubated for 1 hr followed by washout and irradiated with 480 nm 2.3 J/cm^2 light for 15 mins with 48 J 780 nm 2P laser light for 30 seconds and further incubated for 2 hrs by cell viability imaging kit based assay; format: functional; settings: dose 0-8 µM, DDE = dose-dependent effect
Summary of the method: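 MCF7 cells given compound at 4 μM. Illuminated with 480 nm light (15 min, 2.3 J cm⁻²) plus 780 nm two-photon laser (30 s, 48 J). Stained 2 h later with a live/dead imaging kit: green dead-cell stain (EGFP filter), blue total-cell stain (DAPI filter). n = 3.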

MCF7 [14] = experiment: Photocytotoxicity against human MCF7 cells cultured as […] spheroids assessed as tumor spheroid shrinkage at 10 uM incubated for 1 hr followed by washout and irradiation with 480 nm 2.3 J/cm^2 light for 15 mins with 8 J/cm^2 UV irradiation for 5 mins and incubated overnight by cell viability imaging kit based assay; format: functional
Summary of the method: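 MCF7 spheroids (~300 μm) grown in ultralow-attachment plates. Compound added to medium at 10 μM final for 1 h, then illuminated: 480 nm (15 min, 2.3 J cm⁻²), 480 nm plus UV (5 min, 8.0 J cm⁻²), or UV only. After overnight incubation, stained with a live/dead imaging kit; dead-cell green mean intensity and spheroid diameter assessed.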

Calf thymus DNA [15] = experiment: Binding affinity to calf thymus DNA assessed as fold change in fluorescence quenching of 3-bromo-2-(4-carbamimidoylphenyl)-1H-indole-6-carboxamidine; format: nucleic-acid assay; settings: Bos taurus
[16] = Photorelease activity in PBS at pH 7.4 assessed as 3-bromo-2-(4-carbamimidoylphenyl)-1H-indole-6-carboxamidine release by measuring time at when peak observed at 50 uM in presence of CT-DNA illuminated with 3.1 J/cm^2 480 nm illumination for 20 mins by RP-HPLC analysis; format: functional
Summary of the method: (§2)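 Samples at 50 μM in PBS pH 7.4 were either kept 3 h at 37 °C in the dark or illuminated 20 min at 480 nm (450–495 nm filter, 3.1 J cm⁻²). Analysed by RP-HPLC on a C18 analytical column with absorbance at 345 nm; retention times recorded. n = 2 independent samples.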

[17] = Photorelease activity in PBS at pH 7.4 assessed as wintergreen release at 50 uM in presence of CT-DNA illuminated with 3.1 J/cm^2 480 nm illumination for 20 mins by RP-HPLC analysis; format: functional; summary of the method: as §2
MCF7 [18] = experiment: Photocytotoxicity against human MCF7 cells cultured as 3D spheroids assessed as fold reduction in diameter of tumor spheroid size at 10 uM incubated for 1 hr followed by washout and irradiation with 480 nm 2.3 J/cm^2 light for 15 mins with 8 J/cm^2 UV irradiation for 5 mins and incubated overnight by cell viability imaging kit based assay

- Activity (Calf thymus DNA [2]): Active
- Drug uptake [3]: Active
- Drug uptake [4]: Active
- Drug metabolism (MCF7 [5]): Metabolite_Notdetected
- Stability [6]: Stable
- fold change (FC) (Calf thymus DNA [15]): 4
Compound: CC1=CC(C)=[N+]2C1=C(COC(=O)/N=C(\N)c1ccc3c(Br)c(-c4ccc(C(=N)N)cc4)[nH]c3c1)c1c(C)cc(C)n1[B-]2(C)C
- Kd (Calf thymus DNA [1]): 6 µM
- Activity [7]: Active
- Activity (MCF7 [8]): Active
- CC50 (MCF7 [9]): > 10 µM
- CC50 (MCF7 [10]): 470 nM
- Ratio [11]: 8.5
- Ratio (A549): 17
- Ratio [12]: 2.2
- Activity (MCF7 [13]): Dde
- Activity (MCF7 [14]): Active
- TIME [16]: 0.533 h
- Drug metabolism [17]: Metabolite not detected
- Activity (MCF7 [18]): Active
